Experimental data collected from several papers.
KIT D816V: Mast/stem cell growth factor receptor Kit (KIT, Homo sapiens, UniProt P10721, D816V)
KIT L576P: Mast/stem cell growth factor receptor Kit (KIT, Homo sapiens, UniProt P10721, L576P)
KIT A829P: Mast/stem cell growth factor receptor Kit (KIT, Homo sapiens, UniProt P10721, A829P)
KIT T670I/V559D: Mast/stem cell growth factor receptor Kit (KIT, Homo sapiens, UniProt P10721, T670I/V559D)
KIT V559D/V654A: Mast/stem cell growth factor receptor Kit (KIT, Homo sapiens, UniProt P10721, V559D/V654A)
KIT V559D: Mast/stem cell growth factor receptor Kit (KIT, Homo sapiens, UniProt P10721, V559D)
KIT D816H: Mast/stem cell growth factor receptor Kit (KIT, Homo sapiens, UniProt P10721, D816H)
KIT autoinhibited: Mast/stem cell growth factor receptor Kit, autoinhibited (KIT, Homo sapiens, UniProt P10721)
KIT: Mast/stem cell growth factor receptor Kit (KIT, Homo sapiens, UniProt P10721)

| SMILES | target | observed | technique | concentration | remaining binding [%] |
| --- | --- | --- | --- | --- | --- |
| CN(C)c1nccc(-c2cnn3ncccc23)n1 | KIT D816V | binding |  | 1 µM | 60 |
| C=CC(=O)N1CCC(C(=O)NCC(=O)N2CCN(c3nc(-c4cnc(N)nc4C(F)F)nc(N4CCOCC4)n3)CC2)CC1 | KIT L576P | binding | competition with immobilised ligand | 1 µM | 53 |
| C[C@@H](c1ccc(-n2cnc3c(N)ncnc32)cc1)N1CCc2nn(C)c(Cc3ccccc3)c2C1=O | KIT A829P | binding | competition with immobilised ligand | 0.1 µM | 52 |
| c1cnn2ncc(-c3ccnc(N4CCC45COC5)n3)c2c1 | KIT A829P | binding |  | 1 µM | 61 |
| c1cncc(-c2cccc(Nc3nccc(NC4CCCCC4)n3)c2)c1 | KIT D816V | binding | competition with immobilised ligand | 10 µM | 0.75 |
| CS(=O)(=O)N1CCCC(NC(=O)[C@H](CCC2CCCCC2)NC(=O)c2ccc(CNc3ncnc4c3nnn4-c3ccccc3)cc2)C1 (stereo partly drawn) | KIT T670I/V559D | cell-free assay | competition with immobilised ligand | 0.1 µM | 100 |
| O=C(NCCCN1CCOCC1)c1ccc(Nc2ncc(Cl)c(-c3ccc(Cl)s3)n2)cc1 | KIT T670I/V559D | binding | competition with immobilised ligand | 1 µM | 2.3 |
| CCN1CCN(Cc2ccc(C(=O)Nc3ccc(C)c(Oc4ccc5c(c4)CC(=O)N5)c3)cc2C(F)(F)F)CC1 | KIT T670I/V559D | binding | competition with immobilised ligand | 1 µM | 58 |
| O=C(c1ccc(Nc2ncc(Cl)c(-c3cc4ccccc4s3)n2)cc1)N1CCC(N2CCCC2)CC1 | KIT V559D/V654A | binding | competition with immobilised ligand | 1 µM | 50 |
| Cc1nc(Cc2cccc(C(F)(F)F)c2)sc1-c1ccc(C(N)=O)nc1 | KIT D816V | cell-free assay | competition with immobilised ligand | 1 µM | 81 |
| Nc1ncc2c(n1)-c1c([nH]c3ccc(C#CC4CC4)cc13)CCCC2 | KIT D816V | binding | competition with immobilised ligand | 1 µM | 100 |
| F[C@@H]1CCN(c2nccc(-c3cnn4ncccc34)n2)C1 | KIT D816V | binding |  | 1 µM | 100 |
| O=C(c1ccc(Nc2nccc(-c3cc4ccccc4s3)n2)cc1)N1CCC(N2CCCC2)CC1 | KIT V559D | binding | competition with immobilised ligand | 1 µM | 18 |
| Cc1cnn2ncc(-c3ccnc(N(C)C)n3)c2c1 | KIT D816V | binding |  | 1 µM | 100 |
| COc1ncc2cc3ccccc3nc2c1C#N | KIT L576P | cell-free assay | competition with immobilised ligand | 5 µM | 100 |
| CC(C)(O)c1cncc(-c2nc3ccc(F)cc3n2C2CC2)c1 | KIT A829P | cell-free assay | competition with immobilised ligand | 1 µM | 100 |
| CN1CCN(c2ccc(Nc3nccc(-c4ccccc4)n3)cc2C(F)(F)F)CC1 | KIT T670I/V559D | binding |  | 10 µM | 0.15 |
| O=C(Nc1cccnn1)N1CCC(=Cc2cccc(Oc3ccc(C(F)(F)F)cn3)c2)CC1 | KIT A829P | cell-free assay | competition with immobilised ligand | 1 µM | 96 |

| SMILES | target | observed | technique | concentration | remaining binding [%] |
| --- | --- | --- | --- | --- | --- |
| CN1CCN(c2ccc(Nc3nccc(-c4cccc([N+](=O)[O-])c4)n3)cc2C(F)(F)F)CC1 | KIT V559D | binding |  | 10 µM | 0 |
| O=C(c1ccc(Nc2ncc(Cl)c(-c3ccc(Cl)s3)n2)cc1)N1CCC(N2CCCC2)CC1 | KIT D816H | binding | competition with immobilised ligand | 1 µM | 7.7 |
| COc1cnc(Nc2cccc(S(N)(=O)=O)c2)nc1N1CCN(c2ccccc2)C(=O)C1 | KIT T670I/V559D | binding | competition with immobilised ligand | 1 µM | 100 |
| Cc1c(C(=O)O)cc(-c2ccc(C3CCNCC3)cc2)c2ccc(-c3ccc(C(F)(F)F)cc3)cc12 | KIT D816H | binding | competition with immobilised ligand | 1 µM | 100 |
| CNC(=O)[C@@H]1CC[C@@H](n2c(-c3ccc4cnccc4c3)nc3ccc(C(=O)NCc4cccc(C(N)=O)c4)cc32)C1 | KIT autoinhibited | binding | competition with immobilised ligand | 1 µM | 100 |
| O=C(NCC1CCOCC1)c1n[nH]cc1NC(=O)c1c(F)cccc1F | KIT L576P | binding | competition with immobilised ligand | 1 µM | 100 |
| CN(c1nccc(-c2cnn3ncccc23)n1)C1CC1 | KIT A829P | binding |  | 1 µM | 88 |
| CCCCN(CCCC)C(=O)CN1C[C@H](c2cc(OC)c3c(c2)OCO3)[C@@H](C(=O)O)[C@@H]1CC(C)(C)CCC | KIT D816V | cell-free assay | competition with immobilised ligand | 1 µM | 100 |
| CN(CCCC(F)(F)F)c1nccc(-c2cnn3ncccc23)n1 | KIT V559D/V654A | binding |  | 1 µM | 100 |
| Cc1cnc(Nc2ccc(C(=O)N3CCC(N4CCCC4)CC3)cc2)nc1-c1cc2ccccc2s1 | KIT T670I/V559D | binding | competition with immobilised ligand | 1 µM | 10 |
| COc1cnc(Nc2cccc(S(N)(=O)=O)c2)nc1N1CCN(c2ccccc2)CC1 | KIT L576P | binding | competition with immobilised ligand | 1 µM | 80 |
| O=C(O)[C@H]1[C@H](Cn2nnc3ccccc3c2=O)CC[C@@H]1C(=O)c1ccc(OCCC2CCOCC2)cc1 | KIT L576P | cell-free assay | competition with immobilised ligand | 1 µM | 96 |
| N[C@H]1CCN(c2nccc(-c3cnn4ncccc34)n2)C1 | KIT autoinhibited | binding |  | 1 µM | 0 |
| O=C(NCCCN1CCOCC1)c1ccc(Nc2nccc(-c3cc4ccccc4s3)n2)cc1 | KIT A829P | binding | competition with immobilised ligand | 1 µM | 36 |
| C[C@H]1CCN(c2nccc(-c3cnn4ncccc34)n2)C1 | KIT V559D/V654A | binding |  | 1 µM | 79 |
| O=C(Nc1c[nH]nc1C(=O)NC1CCNCC1)c1cc(F)cc(F)c1 | KIT | binding | competition with immobilised ligand | 1 µM | 100 |
| CC(C)(C)c1ccc(-c2nc(CBr)nn2-c2cccc(O)c2)cc1 | KIT | cell-free assay | competition with immobilised ligand | 10 µM | 97 |
| CN(C)C(=O)Cn1cc(-c2nc(C3(c4ccc(-c5cnc(N)nc5)cc4)CC3)no2)cn1 | KIT | cell-free assay | competition with immobilised ligand | 1 µM | 93 |
